Test results reported in ChEMBL document CHEMBL1275327, “Synthesis and biological activities of pyrazolo[3,4-g]quinoxaline derivatives” (Eur J Med Chem, 2010).
pIC50: −log10 of the molar value. Active and inactive are the calls of the source. The calls are words filed in the database; no cut-off is given here.

Legend:
[1] = biological target: Serine/threonine-protein kinase pim-1 (Homo sapiens) (UniProt P11309); test: Inhibition of Pim1 assessed as residual enzyme activity at 10 uM
[2] = biological target: Serine/threonine-protein kinase pim-3 (Homo sapiens) (UniProt Q86V86); test: Inhibition of Pim3 assessed as residual enzyme activity at 1 uM
[3] = biological target: Serine/threonine-protein kinase pim-1 (Homo sapiens) (UniProt P11309); test: Inhibition of Pim1 assessed as residual enzyme activity at 1 uM
[4] = biological target: Serine/threonine-protein kinase pim-2 (Homo sapiens) (UniProt Q9P1W9); test: Inhibition of Pim2 assessed as residual enzyme activity at 1 uM
[5] = Antiproliferative activity against human Fibroblast assessed as inhibition of cell proliferation at 10 uM after 48 hrs by resazurin reduction test; assay type: cell-based; details: human fibroblasts
[6] = test system: PC-3; test: Antiproliferative activity against human PC3 cells assessed as inhibition of cell proliferation at 10 uM after 48 hrs by resazurin reduction test; assay type: functional; details: PC-3, 48 h
In short: (§1)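 PA1 and PC3 screen: cells at 5×10^3/well adhered 16 h, then were treated 48 h continuously at 1 and 10 µM from a 20 mM DMSO stock. Growth inhibition was scored by resazurin reduction (25 µg/mL, 1 h, 37 °C; fluorescence ex 530/em 590 nm) relative to control wells after blank subtraction.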

[7] = biological target: Serine/threonine-protein kinase pim-2 (Homo sapiens) (UniProt Q9P1W9); test: Inhibition of Pim2 assessed as residual enzyme activity at 10 uM
[8] = test system: PA-1; test: Antiproliferative activity against human PA1 cells assessed as inhibition of cell proliferation at 10 uM after 48 hrs by resazurin reduction test; assay type: functional; details: PA-1, 48 h; in short: as §1
[9] = biological target: Serine/threonine-protein kinase pim-3 (Homo sapiens) (UniProt Q86V86); test: Inhibition of Pim3 assessed as residual enzyme activity at 10 uM
[10] = test system: DU-145; test: Antiproliferative activity against human DU145 cells assessed as inhibition of cell proliferation at 10 uM after 48 hrs by resazurin reduction test; assay type: functional; details: DU-145, 48 h
[11] = test system: DU-145; test: Antiproliferative activity against human DU145 cells after 48 hrs by resazurin reduction test; assay type: functional, cell-based; details: DU-145, 48 h
In short: (§2)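 Cells grown as monolayers in MEM with Earle's salts, 10% FCS, pyruvate, non-essential amino acids and gentamicin at 37 °C, 5% CO2. 5×10^3 cells/well adhered 16 h, then had 48 h continuous exposure to drug from a 20 mM DMSO stock. Resazurin (25 µg/mL, 1 h, 37 °C) was read by fluorescence (ex 530/em 590 nm). IC50 came from blank-corrected survival % vs control wells.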

[12] = Antiproliferative activity against human Fibroblast after 48 hrs by resazurin reduction test; assay type: cell-based; in short: as §2
[13] = test system: PA-1; test: Antiproliferative activity against human PA1 cells after 48 hrs by resazurin reduction test; assay type: functional, cell-based; details: PA-1, 48 h; in short: as §2
[14] = test system: PC-3; test: Antiproliferative activity against human PC3 cells after 48 hrs by resazurin reduction test; assay type: functional, cell-based; details: PC-3, 48 h; in short: as §2

Serine/threonine-protein kinase pim-1 (Homo sapiens), sequence (P11309 whole entry, looked up): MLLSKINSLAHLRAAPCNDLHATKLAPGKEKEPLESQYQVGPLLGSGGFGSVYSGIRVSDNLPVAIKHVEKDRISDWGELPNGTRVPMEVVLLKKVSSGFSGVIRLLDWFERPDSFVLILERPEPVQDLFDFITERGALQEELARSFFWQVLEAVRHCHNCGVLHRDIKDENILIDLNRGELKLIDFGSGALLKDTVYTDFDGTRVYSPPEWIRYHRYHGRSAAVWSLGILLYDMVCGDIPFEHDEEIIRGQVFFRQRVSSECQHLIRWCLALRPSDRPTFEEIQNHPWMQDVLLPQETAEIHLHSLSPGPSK
Serine/threonine-protein kinase pim-2 (Homo sapiens), sequence (Q9P1W9 whole entry, looked up): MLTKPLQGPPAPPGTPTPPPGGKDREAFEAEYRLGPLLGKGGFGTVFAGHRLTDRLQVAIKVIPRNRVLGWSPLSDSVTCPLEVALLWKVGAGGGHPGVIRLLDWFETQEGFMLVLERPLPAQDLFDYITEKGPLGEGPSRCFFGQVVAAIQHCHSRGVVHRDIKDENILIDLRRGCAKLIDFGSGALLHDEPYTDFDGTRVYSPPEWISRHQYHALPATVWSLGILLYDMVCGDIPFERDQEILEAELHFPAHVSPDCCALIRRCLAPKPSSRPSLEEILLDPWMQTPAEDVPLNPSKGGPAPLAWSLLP

| Activity [1] [%] | Activity [2] [%] | Activity [3] | Activity [4] | Activity [7] | Activity [9] [%] | pIC50 [11] | pIC50 [14] | Structure (SMILES) | inhibition at 48 h, 10 µM [5] [%] | inhibition at 10 µM [6] [%] | inhibition at 10 µM [8] [%] | inhibition at 10 µM [10] [%] | pIC50 [12] | pIC50 [13] |
| --- | --- | --- | --- | --- | --- | --- | --- | --- | --- | --- | --- | --- | --- | --- |
| 45 | 95 | 88% | 82% | 76% | 37 | – | – | CC1(C)[C@@H]2CC[C@@]1(C)c1nc3cc4cn[nH]c4cc3nc12 | < 50 | < 50 | < 50 | < 50 | – | – |
| 59 | 72 | 88.5% | inactive | inactive | 44 | < 4.30 | < 4.30 | CC1Cc2nc3cc4[nH]ncc4cc3nc2C1C (racemic) | – | – | – | – | < 4.30 | 5.21 |
| 83 | 95 | inactive | inactive | inactive | 79 | 4.46 | < 4.30 | c1ccc(C2Cc3nc4cc5cn[nH]c5cc4nc3C2)cc1 (racemic) | – | – | – | – | < 4.30 | 5.39 |
| 69 | 73 | inactive | inactive | inactive | 33 | < 4.30 | < 4.30 | CC1Cc2nc3cc4cn[nH]c4cc3nc2C1C (racemic) | – | – | – | – | < 4.30 | 5.33 |
| 59 | 69 | 95% | inactive | inactive | 32 | – | – | Nc1cc2cn[nH]c2cc1N | < 50 | < 50 | < 50 | < 50 | – | – |
| 55.1 | 58 | 90% | inactive | inactive | 19.7 | < 4.30 | < 4.30 | c1n[nH]c2cc3nc4c(nc3cc12)CCCC4 | – | – | – | – | < 4.30 | 4.80 |
| 49 | 84 | 89% | inactive | inactive | 31 | < 4.30 | < 4.30 | CCc1nc2cc3cn[nH]c3cc2nc1CC | – | – | – | – | < 4.30 | 5.19 |
| 66.6 | 81 | 95% | inactive | inactive | 46.4 | – | – | c1n[nH]c2cc3nc4c(nc3cc12)CCC4 | < 50 | < 50 | < 50 | < 50 | – | – |
| 71 | 83 | 96% | inactive | 78% | 43 | – | – | CC1(C)[C@H]2CC[C@]1(C)c1nc3cc4[nH]ncc4cc3nc12 | < 50 | < 50 | < 50 | < 50 | – | – |
